The EternaBench riboswitch data

Tested on: MS2 coat protein
Assay: apparent Kd, MS2 coat protein; higher = weaker binding; RNA-MaP array; FMN 200 µM where present
Summary of the method: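 Designs on Illumina sequencing-chip clusters, transcribed by stalled E. coli RNA polymerase, were exposed to SNAP-549-labelled MS2 coat protein in doubling steps from 0.7 or 1.5 nM up to 3 µM, without and then with constant ligand. The buffer held 100 mM Tris-HCl pH 7.5, 80 mM KCl, 4 mM MgCl2, BSA, DTT, yeast tRNA and Tween-20. Apparent Kd values are medians of filtered per-cluster binding-curve fits to green signal normalised to red-channel RNA signal and control-cluster median Fmax.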

[1] = designed as: OFF switch for flavin mononucleotide, no ligand
[2] = ligand present: flavin mononucleotide, designed as: OFF switch for flavin mononucleotide
[3] = designed as: ON switch for flavin mononucleotide, no ligand
[4] = ligand present: flavin mononucleotide, designed as: ON switch for flavin mononucleotide

Row | Sequence | apparent Kd [1] | apparent Kd [2] | apparent Kd [3] | apparent Kd [4]
1 | UCAUGAUGGAAGAAGGGAGUCGUGCAUGACAACUCAGGAUAUUUCACAUGAGGAUCACCCAUGUCGAAGUAACAAUGUUGAUCA | 16.2 nM | 56.6 nM |  | 
2 | UAAUCUCAGAUAGGAUAUAUAGGAUAAUUUAAGACCGAACAUGAGGAUCACCCAUGUGAUUAUUCGUAGAAGGAUCAAUGACCC |  |  | 78.3 nM | 76.2 nM
3 | AAGAAGUGAGGAUAUCGAAGACAAAAAAAAAAAAAGUCGAACGAGAAGGCACAUGAGGAUCACCCAUGUAAGAA | 30.2 nM | 33.4 nM |  | 
4 | UUGAUUAGAAGUUAACAUGAGGAUCACCCAUGUAUUGGAUCAGAGGAUAUGCAUGUUUGAUAGUAGCAGAAGGCUGAUGGUGGA |  |  | 53.5 nM | 61.6 nM
5 | CGCUGGUGACAGCAUCCAUCAAAACAUGAGGAUCACCCAUGUAGAAGGCUGUACGGUUACCGUACAGAGGAUAUACAAUGAUGA | 15.9 nM | 26.4 nM |  | 
6 | CCGACGAAAGUCGAACGAUGUAGCAGAAGGACAUGAGGAUCACCCAUGUCAGCUGUAACAGCCAUGUAGGAUAUGCUACAUCGA | 4.41 nM | 5.85 nM |  | 
7 | CUGAUGUGAGGAUAUCGGGCUACAGGCCUGCUGCUAGCAAACGAGAAGGCACAUGAGGAUCACCCAUGUGAUAG | 15.9 nM | 35.1 nM |  | 
8 | GCCAGAGCAGGAUAUCUAUAUUAUCACAUGAGGAUCACCCAUGUCCAGCGAAAGCUGGAGGGAGAAGGGCUCUGGC | 73.2 nM | 33.8 nM |  | 
9 | CCGAAUGUCACAGGAUAUGGUCCGGGCUCGCGACCAGAAGGGUGAUCUCACAUGAGGAUCACCCAUGUGUAGGCGUUAGGCUAU |  |  | 34.1 nM | 260 nM
10 | GGUGGACAUGAGGAUCACCCAUGUGAGGAUAUCGGCUAUCUUGUCGCUGUCGGUUGCUCGAGAAGGCACAUUGU | 78.8 nM | 128 nM |  | 
11 | GGUUACAAGUAAGGAUAUGUAUAUGAAACAUAUACAGAAGGUACAUGAGGAUCACCCAUGUUCUUGCAAAGCGAAUAUGUAACC | 15.1 nM | 18.6 nM |  | 
12 | CCUCCCUGAGGAUAUCCACCCUCAUACAUGAGGAUCACCCAUGUUCAUCCGUGGCUACCCGGAGAAGGCAGCUCUG | 57.8 nM | 49.7 nM |  | 
13 | GUGCUUAACUAGAAGGCCGUAUGCAAAGCAUACGGAGGAUAUGGGUUCCGGAAACGGACAUGAGGAUCACCCAUGUGGCACAAA |  |  | 111 nM | 12.7 nM
14 | UGUCGGAGCCGAGGAUAUUACAUGAGGAUCACCCAUGUAUGAACCAAUAGCUGGAAACAGCAAUGUAAGAAGGCUGCUCCGACA | 5.08 nM | 15.7 nM |  | 
15 | GGUUCGAAAGUGAGGAUAUGCUGGUCCUUGGAUCAGCAGAAGGCACAUGAGGAUCACCCAUGUCCAAGCGGACC | 59 nM | 398 nM |  | 
16 | GGUGCGUAUGUGAGGAUAUGCUGGUCCUUGGAUCGGCAGAAGGUACAUGAGGAUCACCCAUGUGGUGUCGUUCC | 97.5 nM | 289 nM |  | 
17 | CAGGAUCAAGGAUAUCAUCGACGGAACAUGAGGAUCACCCAUGUGAUUGUGCUCUCCUUGUGAGAAGGUGGCGAAU | 38.5 nM | 36.7 nM |  | 
18 | UGGUAACAUGAGGAUCACCCAUGUCAGGAUAUCAGUAAGAAUAGAUGAGAGUAGAAGAUGAGAAGGGACUAUAU | 29.4 nM | 24.4 nM |  | 
19 | CGCUGUCACGCAGGAUAUGCAUUGGAUUACAAUGCAGAAGGGCGAUAACAUGAGGAUCACCCAUGUGUAGACAGUGAAGAAGAG |  |  | 145 nM | 27.2 nM
20 | GCGUAUUAGGUGUAGCUAGUCAUUCAAGAAGGGUGAAGAACAUGAGGAUCACCCAUGUUGUUUUUACAGGAUAUUGAUAUACGC |  |  | 68 nM | 8.52 nM
21 | CUGGAUGUCGAGGAUAUGCACCGGCUCGCUGACGCAGAAGGCGACACAUGAGGAUCACCCAUGUCGGUUCGCGA | 18.6 nM | 42 nM |  | 
22 | CUACGAACGAUAGGAUAUACUGAGGUUGAGUGGGUAGAAGGAUCGAUAGUGGAGAAGACAUGAGGAUCACCCAUGUUGUGGAUU |  |  | 176 nM | 45.5 nM
23 | GCAGCAUAAAUUAUACAUGAGGAUCACCCAUGUUACAUGUGUAAGGAUAUUGAGGUUAUUAUUGGCAAGAAGGUACAAUGCUGC |  |  | 15.2 nM | 8.57 nM
